The subject of the experiment is Mus musculus. Nature of the experiment: Immunomodulatory activity in C57BL/6 mouse assessed as lymphopenia at 10 mg/kg, po after 6 hrs by complete blood count analysis. The class given is functional. In outline:
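The amino-alcohol (unphosphorylated) form was given orally to mice, in single doses from 0.3 to 10 mg/kg, with the main screen at 10 mg/kg. Circulating lymphocytes were counted 6 h post-dose. Lymphopenia was expressed as the percent decrease in circulating lymphocytes relative to a time-matched vehicle control group.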

Our source for the Activity values is ChEMBL document CHEMBL1138585, “Synthesis and evaluation of arylalkoxy- and biarylalkoxy-phenylamide and phenylimidazoles as potent and selective sphingosine-1-phosphate receptor subtype-1 agonists” (Bioorg Med Chem Lett, 2009).

SMILES strings stand for the structures. Calls of active or inactive are those of the source. The calls are words filed in the database; no cut-off is given here.

As for `C[C@](N)(CO)C(=O)Nc1ccc(OCCc2ccc(-c3ccccc3)cc2)cc1`, the Activity worked out at 81%.

Regarding `CCCCOc1cccc(-c2ccc(NC(=O)[C@@](C)(N)CO)cc2)c1`, the Activity came out at 16%.

As to `COc1ccc(-c2ccc(NC(=O)[C@@](C)(N)CO)cc2)cc1`, the result was inactive.

Take `CCOc1cccc(-c2ccc(NC(=O)[C@@](C)(N)CO)cc2)c1`: the Activity is listed as 15%.

As to `C[C@](N)(CO)C(=O)Nc1ccc(OCCc2ccc(Cl)cc2)cc1`, the result was inactive.

For `C[C@](N)(CO)C(=O)Nc1ccc(OCCc2cccc3ccccc23)cc1`, the outcome was inactive.

Regarding `C[C@](N)(CO)C(=O)Nc1ccc(OCCc2ccc(-c3ccccc3C#N)cc2)cc1`, the Activity worked out at 78%.

On to `CC(C)c1cccc(Oc2ccc(NC(=O)[C@@](C)(N)CO)cc2)c1`, for which the result was inactive.

For `C[C@](N)(CO)C(=O)Nc1ccc(OCCc2cccc(C(F)(F)F)c2)cc1`, the result was inactive.

For the compound `C[C@](N)(CO)C(=O)Nc1ccc(Oc2ccccc2)cc1`, the result was inactive.

Turning to `CC(C)c1ccc(-c2ccc(CCOc3ccc(NC(=O)[C@@](C)(N)CO)cc3)cc2)cc1`, the result was inactive.

In the case of `C[C@](N)(CO)C(=O)Nc1ccc(Oc2ccc(Cl)cc2)cc1`, the result was inactive.

Consider `C[C@](N)(CO)C(=O)Nc1ccc(OCCc2ccc(-c3ccc(Cl)cc3)cc2)cc1`, for which the outcome was inactive.

Take `C[C@](N)(CO)C(=O)Nc1ccc(OCCc2ccc(-c3cccs3)cc2)cc1`: the Activity is 78%.

On to `C[C@](N)(CO)C(=O)Nc1ccc(OCCc2ccc(-c3ccccc3Cl)cc2)cc1`, for which the Activity is 75%.

Consider `C[C@](N)(CO)C(=O)Nc1ccc(OCCc2ccc(Cl)c(Cl)c2)cc1`, for which the Activity turned out to be 10%.

Regarding `C[C@](N)(CO)C(=O)Nc1ccc(Oc2cccc(OCc3ccccc3)c2)cc1`, the Activity was determined as 10%.

For the compound `C[C@](N)(CO)C(=O)Nc1ccc(Oc2cccc(C(F)(F)F)c2)cc1`, the outcome was inactive.

On to `C[C@](N)(CO)C(=O)Nc1ccc(OCCc2ccc(-c3cccc(C(F)(F)F)c3)cc2)cc1`, for which the Activity was found to be 51%.

Consider `C[C@](N)(CO)C(=O)Nc1ccc(OCCCCCc2ccccc2)cc1`, for which the Activity is on record as 64%.

As for `CC(C)Oc1cccc(-c2ccc(NC(=O)[C@@](C)(N)CO)cc2)c1`, the Activity is given as 23%.

Regarding `C[C@](N)(CO)C(=O)Nc1ccc(-c2ccc3c(c2)OCO3)cc1`, the Activity is recorded as 40%.

Consider `C[C@](N)(CO)C(=O)Nc1ccc(OCCc2ccc(C(F)(F)F)cc2)cc1`, for which the result was inactive.

Consider `C[C@](N)(CO)C(=O)Nc1ccc(Oc2ccc(F)cc2)cc1`, for which the result was inactive.

In the case of `COc1ccc(CCOc2ccc(NC(=O)[C@@](C)(N)CO)cc2)cc1`, the result was inactive.

Consider `CCOc1cccc(Oc2ccc(NC(=O)[C@@](C)(N)CO)cc2)c1`, for which the result was inactive.

In the case of `C[C@](N)(CO)C(=O)Nc1ccc(OCCc2ccc(-c3ccncc3)cc2)cc1`, the Activity was determined as 78%.

For the compound `CCOc1ccc(CCOc2ccc(NC(=O)[C@@](C)(N)CO)cc2)cc1`, the result was inactive.

As for `C[C@](N)(CO)C(=O)Nc1ccc(Oc2ccc(-c3ccccc3)cc2)cc1`, the Activity is 81%.

Regarding `CCCOc1cccc(-c2ccc(NC(=O)[C@@](C)(N)CO)cc2)c1`, the Activity turned out to be 20%.

In the case of `COc1cccc(-c2ccc(NC(=O)[C@@](C)(N)CO)cc2)c1`, the Activity is given as 34%.

As for `CCCCOc1cccc(Oc2ccc(NC(=O)[C@@](C)(N)CO)cc2)c1`, the outcome was inactive.

For `CCCCc1ccc(Oc2ccc(NC(=O)[C@@](C)(N)CO)cc2)cc1`, the Activity is reported as 10%.

With `CCCCc1ccc(-c2ccc(NC(=O)[C@@](C)(N)CO)cc2)cc1`, the outcome was inactive.

In the case of `CCOc1ccc(-c2ccc(CCOc3ccc(NC(=O)[C@@](C)(N)CO)cc3)cc2)cc1`, the Activity is 10%.

On to `CCc1ccc(Oc2ccc(NC(=O)[C@@](C)(N)CO)cc2)cc1`, for which the result was inactive.
